# Autophagy HCS – alters autophagy in cells. MEF GFP-LC3 puncta imaging; test concentration mostly 10 µM. calls only at 10 µM (by protocol). 190,000 compounds, 0.98% hits. AID 463193;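 active means percentage of spot-positive cells more than 3 SD above its plate mean, without a fluorescence outlier flag or 80% toxicity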;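 further: spot-positive cell cutoff set from DMSO-treated cells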
# RBBP9 inhibitor – inhibitors of human serine hydrolase RBBP9; O75884; recombinant RBBP9, FP-Rh probe fluorescence polarization; inhibition, % at 7.94 µM; 220,000 compounds, 0.2% hits;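 active means inhibition above the campaign mean of all tested compounds plus 3 SD, cut at about 14% in these data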;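 further: plate controls were DMSO wells with RBBP9 for no effect and wells lacking RBBP9 protein for full effect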
#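 Material: RBBP9 protein. Amount: RBBP9 at 2.5 µM in dispensed solution, before mixing. Schedule: 30 min then 45 min, 25 °C. Medium: Tris buffer pH 8.0, NaCl, Pluronic. Measured by: fluorescence polarization. Measure: percent inhibition from mP, scaled between DMSO and no-protein wells. Replication: one well per compound.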
# Arbovirus anti – arbovirus infection inhibition; arbovirus infection cell-based antiviral screen; inhibition, % at 10 µM; AID 1251; 200,000 compounds, 0.37% hits; in the data active means inhibition above about 30%
# PKD1 inh – PKD1 (human) kinase inhibition; PKD1 kinase fluorescence polarization assay; 200,000 compounds, 0.056% hits; inhibition, % (test concentration not listed); in the data active means inhibition above about 50%
# Target sequence (Q15139 whole entry, looked up): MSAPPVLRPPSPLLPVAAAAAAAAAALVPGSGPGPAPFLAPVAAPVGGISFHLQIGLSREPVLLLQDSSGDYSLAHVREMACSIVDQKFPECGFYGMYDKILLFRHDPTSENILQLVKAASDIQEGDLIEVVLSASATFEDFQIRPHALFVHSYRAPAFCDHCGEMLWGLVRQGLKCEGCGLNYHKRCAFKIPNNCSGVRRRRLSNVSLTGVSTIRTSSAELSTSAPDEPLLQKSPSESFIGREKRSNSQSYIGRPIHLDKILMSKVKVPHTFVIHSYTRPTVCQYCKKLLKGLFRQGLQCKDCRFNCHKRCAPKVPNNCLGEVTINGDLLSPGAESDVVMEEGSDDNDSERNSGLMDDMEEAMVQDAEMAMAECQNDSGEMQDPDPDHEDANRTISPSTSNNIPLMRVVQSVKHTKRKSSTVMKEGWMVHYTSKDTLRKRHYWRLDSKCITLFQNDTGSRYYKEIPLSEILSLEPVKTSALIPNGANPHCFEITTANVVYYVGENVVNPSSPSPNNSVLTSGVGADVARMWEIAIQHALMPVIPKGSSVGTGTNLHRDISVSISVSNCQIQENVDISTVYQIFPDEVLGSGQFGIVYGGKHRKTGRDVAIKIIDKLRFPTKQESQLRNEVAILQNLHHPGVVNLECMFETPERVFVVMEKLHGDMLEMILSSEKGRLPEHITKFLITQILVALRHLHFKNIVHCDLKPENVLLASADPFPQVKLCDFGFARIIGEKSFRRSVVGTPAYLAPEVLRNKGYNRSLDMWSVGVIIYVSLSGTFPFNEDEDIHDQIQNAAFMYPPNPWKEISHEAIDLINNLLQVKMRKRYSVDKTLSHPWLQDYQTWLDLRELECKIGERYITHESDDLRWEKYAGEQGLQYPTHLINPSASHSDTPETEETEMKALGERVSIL
# Insulin prom inh – TRM-6 insulin promoter activity inhibition; TRM-6 cells (human fetal islet line), insulin promoter-eGFP reporter, imaging; reporter expression induced with tamoxifen; inhibition, % at 2 µM; 130,000 compounds, 0.9% hits; AID 1273;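 active means inhibition above the mean plus 3 SD, with well images judged a real hit on visual review, cut at about 60% in these data, passing the limit was not always enough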
# Insulin prom up – MIN6 insulin promoter up-regulation | MIN6 insulin promoter-GFP reporter, high-content imaging; hits give high values | z-score at 5 µM | 190,000 compounds, 0.3% hits;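 active means z-score above 3 at 5 µM with at least 500 cells counted in the well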
# An asterisk follows results filed as active; i = inactive; x = no result given; + = active, no number. Most compounds without a hit are left out; they make up all but 2.1% or so of the library.
SMILES,Autophagy HCS,RBBP9 inhibitor,Arbovirus anti,PKD1 inh,Insulin prom inh,Insulin prom up
Cc1cc(Nc2c(C#N)c(N)nn2C)ccc1F,i,-3,2,-2,x,0.37
O=c1oc(-c2ccccc2NS(=O)(=O)c2ccc3ccccc3c2)nc2ccccc12,i,-28,30*,-12,-8,0.3
CC1CC(C)(C)CC2(C1)NC(=O)N(CC(=O)NCCc1c[nH]c3ccccc13)C2=O (stereo not given),i,-8,32*,-6,6,-0.18
Cc1ccc(SCC2CNc3nc4ccccc4c(=O)n32)c(C)c1 (stereo not given),i,-1,11,-9,30,-1.1
O=C(c1cc(C(=O)NCCc2ccccc2)c(=O)n(CCc2ccccc2)c1)c1cc(Cl)ccc1O,i,-8,-2,-5,-3,-0.4
CCCCC(=NCCO)C1=C(O)C(C(=O)OC)C(C)(C)CC1=O (stereo not given),i,-8,22,0,-32,0.06
O=C1c2cccc3c(N4CCCCC4)ccc(c23)C(=O)N1c1ccccc1O,i,-5,-20,-6,x,x
O=C(c1cc(Cl)c(=O)n(Cc2ccccc2)c1)N1CCOCC1,i,-6,6,7,-36,x
NNc1ccc2c(C(F)(F)F)cc(C(F)(F)F)nc2n1,i,-4,-3,-4,-92,-0.66
CCOC(=O)N1CCN(C(=O)CCSc2ccc(C)cc2)CC1,i,-2,4,-12,28,-0.24
CCOC(=O)C1CCCN(C2CC(=O)N(c3ccc(NC(C)=O)cc3)C2=O)C1 (stereo not given),i,-8,3,7,12,-0.3
N#CCc1nc(CSc2nc3ccccc3s2)cs1,i,3,-5,-11,31,4*
Cc1nnc(SCC(=O)N2CCc3ccccc32)s1,i,3,39*,-6,68,1
CCCOc1ccc(CCc2n[nH]c(=S)n2Cc2ccccc2)cc1,i,-12,-4,-7,x,-0.54
N=C1S/C(=C\c2ccc(-c3cccc(Cl)c3)o2)C(=O)N1c1nccs1,+,6,-25,-6,x,2.1
NC(=O)N=Nc1c(O)[nH]c2ccc([N+](=O)[O-])cc12,x,-12,x,x,x,-0.01
O=C1c2ccccc2-c2onc3c(Oc4ccccc4)cc(O)c1c23,i,-1,-17,-1,-48,-0.27
CCCCNC(=O)C1CC(c2cccc([N+](=O)[O-])c2)=NO1 (stereo not given),i,5,-4,-4,x,0.22
COc1cccc(C2=CC(c3ccc(N(C)C)cc3)n3ncnc3N2)c1 (stereo not given),i,-6,46*,-15,0,x
c1ccc(Nc2nc3ccccc3o2)cc1,i,-5,0,0,68*,x
Cc1noc(C)c1COc1cccc(C(=O)OCC(=O)N2CC(=O)Nc3ccccc32)c1,+,-7,-22,-2,-209,-0.37
Oc1ccc(Br)cc1-c1nc2cnccn2c1NC1CCCCC1,i,4,11,-1,32,-0.22
Cc1cccc(OCC(O)CN2C(C)(C)CC(O)CC2(C)C)c1 (stereo not given),+,-8,-2,-23,-6,1.1
O=S(=O)(c1ccccc1)c1ccc(NCc2ccco2)cc1,i,-1,5,-10,0,0.41
C=CCn1c(-c2cccc(Cl)c2)n[nH]c1=S,i,-7,8,-9,x,0.52
SMILES,Autophagy HCS,RBBP9 inhibitor,Arbovirus anti,PKD1 inh,Insulin prom inh,Insulin prom up
CCN(CCNC(=O)c1cccc(N2CCCC2=O)c1)c1ccccc1,i,-5,-7,-3,-66,0.08
Cc1ccc(S(=O)(=O)CCSc2nc(C)cc(C(F)(F)F)c2C#N)cc1,+,-6,-3,-6,-106,x
Cc1nnc(SCC(=O)c2ccc(Cl)cc2)s1,i,-2,1,-3,71*,0.13
CCCC(=O)Nc1ccccc1NC(=O)CN(C)S(=O)(=O)c1ccccc1,i,2,5,6,-256,-0.27
CCN(CC)c1nc(N(CC)CC)[nH]c(=O)n1,i,-12,x,2,-144,x
CCn1c(N2CCN(S(=O)(=O)CC)CC2)nc2ccccc21,i,-12,7,-8,-42,x
COc1ccccc1OCC(O)Cn1c(=N)n(CCN2CCCCC2)c2ccccc21 (stereo not given),+,-9,-26,5,45,-5
CC(=O)/C(=N\Nc1ccc(Cl)cc1)Sc1nnc(-c2ccccc2)n1-c1ccccc1,i,-8,-12,-13,x,-0.8
CN(C)/C(CN1CCOCC1)=C1\N=C(c2ccccc2)OC1=O,i,-8,5,10,0,x
N#Cc1ccc(-c2ccco2)nc1SCC(=O)c1ccc(Cl)cc1,+,4,3,4,x,x
N#Cc1cc2ccccc2nc1N,+,-3,1,-3,x,1.2
O=C(O)CCN1C(=O)c2ccc(NC(=O)c3ccco3)cc2C1=O,i,-1,0,-8,x,x
CC1(C)CC(NC(=O)CC2CCCCC2)CC(C)(C)N1,i,-9,3,2,82*,x
Cc1csc(NC(=O)c2cc3c(s2)-c2ccccc2OC3)n1,x,-5,14,-12,x,x
O=C(Nc1ccsc1C(=O)NC1CCCCC1)c1ccc(F)cc1,i,-2,-9,-14,-25,x
CCOc1ccc(Br)cc1CC(=O)O,i,-2,0,6,81*,x
CCC(=NC(C)c1ccccc1)c1c(O)n(C)c(=O)n(C)c1=O (stereo not given),i,-4,-2,1,81*,-6.4
CC(C)Cc1csc(NC(=O)c2ccc(F)cc2)c1C(=O)O,i,-1,48*,-7,x,x
N=c1n(CCN2CCCCC2)c2ccccc2n1CC(O)c1ccc(Cl)c(Cl)c1 (stereo not given),+,4,-38,1,-21,-1.6
COc1ccc(C2C=C(c3ccc(C)cc3)Nc3ncnn32)cc1 (stereo not given),i,0,86*,5,43,-0.16
CC(C)NC(=O)CC1C(=O)NCCN1CC(c1ccccc1)c1ccccc1 (stereo not given),i,4,5,-6,x,0
Cc1cc(C(=O)COc2cccc3cccnc23)c(C)n1C,i,3,5,-6,-4,0.05
Cc1ccc(CNc2ccc3c(c2)OCO3)cc1,+,-4,-8,-5,-441,x
COCCn1c(-c2ccc(Cl)cc2)nc2c(c(=O)c3ccccc3n2C)c1=O,i,-4,-5,-4,-35,0
C=CCc1cccc2cc(C(=O)Nc3ccccc3C(=O)O)c(=O)oc12,i,-1,32*,0,x,-1.1
